# Tested on: larval zebrafish
# Test: Battery of 10 behavioral assays in larval zebrafish
# Assay type: in vivo, zebrafish (Danio rerio)
# Conditions: for Haloperidol-like phenotype (zebrafish motor activity heat maps): Fig. 3b, three wells per drug
# Summary of the method: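 7 d.p.f. Ekkwill larvae, 8–10 per well in E3, held 1 h at 25 °C, then given compound (<1% DMSO; DMSO-treated control wells) for 1 h at room temperature. Ten-assay battery of red/blue/violet light and 60/70 dB sound, IR-lit video; MI by frame differencing over 10,500 time points. Seven 2-fold concentrations, 12 wells each, triplicate days; magnitude = 5th-percentile-subtracted MI averaged over time.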
Structure (SMILES),Haloperidol-like phenotype (zebrafish motor activity heat maps),other results
CSc1ccc2c(c1)N(CCC1CCCCN1C)c1ccccc1S2 (stereo not drawn) [thioridazine],cause haloperidol-like phenotypes,–
O=C(CCCN1CCC(O)(c2ccc(Cl)cc2)CC1)c1ccc(F)cc1 [Haloperidol],–,"MI magnitude (5 μM, 48 wells vs DMSO): increased MI magnitude at many points in the time series; Shape and average magnitude of the behavioral profile (lower concentrations (2.5–10 μM)): changed the shape of the behavioral profile without reducing its average magnitude; Motor activity (very high concentrations (20–80 μM)): reduced motor activity"
O=C(CCCN1CC=C(n2c(=O)[nH]c3ccccc32)CC1)c1ccc(F)cc1 [DROPERIDOL],cause haloperidol-like phenotypes,–
CN1c2ccccc2C(NCCCCCCC(=O)O)c2ccc(Cl)cc2S1(=O)=O (stereo not drawn) [Tianeptine],–,"Effect on behavioral profile (phenotypic distance from control animals) (reference set, seven concentrations): failed to show an effect"
O=C(CCCN1CCC(O)(c2ccc(Br)cc2)CC1)c1ccc(F)cc1 [BROMPERIDOL],cause haloperidol-like phenotypes,–
CN1CCN(CCCN2c3ccccc3Sc3ccc(Cl)cc32)CC1 [prochlorperazine],cause haloperidol-like phenotypes,–
c1ccc2c(c1)Nc1ccccc1S2 [phenothiazine],cause haloperidol-like phenotypes,–
